Data set [1] is described as follows: AUC in Han/Wistar rat at 3 mg/kg, po. Type of data set: ADME, organism-based. The arrangement: dose 3 mg/kg, route oral. The following applies: plasma. The procedure, abridged:
(§1)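 Han-Wistar rats received a single oral dose of 3 mg/kg. Plasma Cmax is reported in ng/mL and AUC in ng h/mL.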

Data set [2] in a line: Cmax in Han/Wistar rat at 3 mg/kg, po. Format: ADME, organism-based. The arrangement: dose 3 mg/kg, route oral. Particulars: in vivo. The procedure, abridged: as §1
The nature of data set [3]: Distribution coefficient, log D of the compound. Type of data set: physicochemical. Particulars: octanol/water. The procedure, abridged:
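logD was determined experimentally at pH 7.4.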

Compound `CC1(C)Cc2nc(N3CCOc4ccc(-c5cnn(Cc6ccccc6)c5)cc43)sc2C(=O)N1` displayed an AUC in data set [1] of 0.455 µg·h/mL. In addition, the Cmax in data set [2] worked out at 0.103 µg/mL. Also, the pH-dependent lipophilicity (logD) in data set [3] came to 3.91.
Compound `COC[C@H](O)Cn1cc(-c2ccc3c(c2)N(c2nc4c(s2)C(=O)NC(C)(C)C4)CCO3)cn1` yielded an AUC in data set [1] of 0.807 µg·h/mL. In data set [2], this compound registered a Cmax of 0.187 µg/mL.
The compound `CC1(C)Cc2nc(N3CCOc4ccc(-c5cnn(Cc6cccnc6)c5)cc43)sc2C(=O)N1` showed a logD in data set [3] of 2.94.
As for `Cc1ccc(Nc2ccc3c(c2)N(c2nc4c(s2)C(=O)NC(C)(C)C4)CCO3)nn1`, the AUC in data set [1] is 0.345 µg·h/mL. This compound registered a Cmax in data set [2] of 0.105 µg/mL. Further, the logD in data set [3] is 2.39.
As to `Cc1ccc(-c2ccc3c(c2)N(c2nc4c(s2)C(=O)NC(C)(C)C4)CCO3)nn1`, the logD in data set [3] was 2.32.
On the same count and under the same terms, with `CN1CCN(c2ccc(Nc3ccc4c(c3)N(c3nc5c(s3)C(=O)NC(C)(C)C5)CCO4)nn2)CC1` the figure was 1.76; with `CC1(C)Cc2nc(N3CCOc4ccc(-c5cn[nH]c5)cc43)sc2C(=O)N1`, 2.68.
Consider `CCn1nc(C)c(-c2ccc3c(c2)N(c2nc4c(s2)C(=O)NC(C)(C)C4)CCO3)c1C`, for which the AUC in data set [1] came out at 0.591 µg·h/mL. For the same compound, the Cmax in data set [2] amounted to 0.139 µg/mL. This compound also had a logD in data set [3] of 3.57.
The compound `CC1(C)Cc2nc(N3CCOc4ccc(-c5cnn(CCN)c5)cc43)sc2C(=O)N1` came in with a log distribution coefficient (logD) in data set [3] of 1.16.
Still for that read-out and setting: the value for `Cc1nn(C)cc1-c1ccc2c(c1)N(c1nc3c(s1)C(=O)NC(C)(C)C3)CCO2` was 3; that for `CC1(C)Cc2nc(N3CCOc4ccc(Nc5ccc(-c6ccccc6)nn5)cc43)sc2C(=O)N1` was 3.72; that for `Cc1nn(C)c(C)c1-c1ccc2c(c1)N(c1nc3c(s1)C(=O)NC(C)(C)C3)CCO2` was 3.23.
On to `CC1(C)Cc2nc(N3CCOc4ccc(-c5ccc(N)nn5)cc43)sc2C(=O)N1`, for which, in data set [1], the AUC worked out at 0.078 µg·h/mL. Also, the peak level in data set [2] (Cmax) was 0.014 µg/mL. The logD in data set [3] is 1.94.
`Cc1nn(CCCN)cc1-c1ccc2c(c1)N(c1nc3c(s1)C(=O)NC(C)(C)C3)CCO2` displayed a logD in data set [3] of 0.38.
Still for that read-out and setting: the value for `CN1CCN(c2ccc(-c3ccc4c(c3)N(c3nc5c(s3)C(=O)NC(C)(C)C5)CCO4)nn2)CC1` was 1.75; that for `Cc1nn(CC(C)(C)O)c(C)c1-c1ccc2c(c1)N(c1nc3c(s1)C(=O)NC(C)(C)C3)CCO2` was 2.3; that for `Cn1cc(-c2ccc3c(c2)N(c2nc4c(s2)C(=O)NC(C)(C)C4)CCO3)cn1` was 2.63.
In data set [1], `CC(C)(O)Cn1cc(-c2ccc3c(c2)N(c2nc4c(s2)C(=O)NC(C)(C)C4)CCO3)cn1` had an AUC of 1.01 µg·h/mL. Besides, the concentration in data set [2] peaked (Cmax) at 0.195 µg/mL. This compound gave a logD in data set [3] of 2.74.
In data set [3], `COc1ccc(-c2ccc3c(c2)N(c2nc4c(s2)C(=O)NC(C)(C)C4)CCO3)nn1` showed a logD of 0.22.
`COCC(O)Cn1cc(-c2ccc3c(c2)N(c2nc4c(s2)C(=O)NC(C)(C)C4)CCO3)cn1` (stereo unspecified): in data set [1], the AUC worked out at 0.495 µg·h/mL. The compound also gave a Cmax in data set [2] of 0.159 µg/mL. This compound also had a pH-dependent lipophilicity (logD) in data set [3] of 2.19.
For `CN(C)c1ccc(-c2ccc3c(c2)N(c2nc4c(s2)C(=O)NC(C)(C)C4)CCO3)nn1`, the logD in data set [3] amounted to 2.61.
`Cc1n[nH]c(C)c1-c1ccc2c(c1)N(c1nc3c(s1)C(=O)NC(C)(C)C3)CCO2` registered a logD in data set [3] of 3.04.
`Cn1ncc(-c2ccc3c(c2)N(c2nc4c(s2)C(=O)NC(C)(C)C4)CCO3)c1N` yielded a logD in data set [3] of 1.98.
Still for that read-out and setting: the value for `Cc1cc(C)c(Nc2ccc3c(c2)N(c2nc4c(s2)C(=O)NC(C)(C)C4)CCO3)nn1` was 1.97.
The same measure, in the same setting: with `COc1ccc(Nc2ccc3c(c2)N(c2nc4c(s2)C(=O)NC(C)(C)C4)CCO3)nn1` the figure was 2.74.
Same read-out and setting: with `CCn1cc(-c2ccc3c(c2)N(c2nc4c(s2)C(=O)NC(C)(C)C4)CCO3)cn1` the figure was 2.73; with `CC1(C)Cc2nc(N3CCOc4ccc(-c5ccc(N6CCNCC6)nn5)cc43)sc2C(=O)N1`, 2.45.
With `CC1(C)Cc2nc(N3CCOc4ccc(Nc5ccc(N6CCNCC6)nn5)cc43)sc2C(=O)N1`, the logD in data set [3] came out at 0.6.

Values taken from ChEMBL document CHEMBL1141705, “Optimization of a series of multi-isoform PI3 kinase inhibitors” (Bioorg Med Chem Lett, 2008).
